In ChEMBL document CHEMBL3632558, “Synthesis, antimycobacterial and antibacterial activity of l-[(1R,2S)-2-fluorocyclopropyl]naphthyridone derivatives containing an oxime-functionalized pyrrolidine moiety” (2015):
Converted amounts (≈) assume the structure as drawn.

Experiments:
Type in all cases: functional
Staphylococcus aureus [1] = experiment: Antibacterial activity against methicillin-sensitive Staphylococcus aureus 14-1 after 18 to 24 hrs
Summary of the method: (§1)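 MIC by standard NCCLS reference procedure (M100-S11); lowest concentration of compound inhibiting visible bacterial growth after incubation at 35 °C for 18–24 h, read as complete inhibition of growth. Ciprofloxacin, levofloxacin and moxifloxacin run alongside as reference agents.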

Enterococcus faecium [2] = experiment: Antibacterial activity against Enterococcus faecium 14-1 after 18 to 24 hrs; summary of the method: as §1
[3] = tested on: Mycobacterium tuberculosis; experiment: Antimycobacterial activity against Mycobacterium tuberculosis H37Rv ATCC 27294 by alamar blue assay
Summary of the method: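 Microplate Alamar Blue Assay; MIC is the lowest concentration giving ≥90% reduction in fluorescence relative to the mean of replicate bacterium-only controls. MDR strain 6133 is resistant to isoniazid and rifampicin.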

Pseudomonas aeruginosa [4] = experiment: Antibacterial activity against Pseudomonas aeruginosa 14-19 after 18 to 24 hrs; summary of the method: as §1
Enterococcus faecium [5] = experiment: Antibacterial activity against Enterococcus faecium 14-6 after 18 to 24 hrs; summary of the method: as §1
Pseudomonas aeruginosa [6] = experiment: Antibacterial activity against Pseudomonas aeruginosa 14-9 after 18 to 24 hrs; summary of the method: as §1
Klebsiella pneumoniae [7] = experiment: Antibacterial activity against Klebsiella pneumoniae 14-4 after 18 to 24 hrs; summary of the method: as §1
Klebsiella pneumoniae [8] = experiment: Antibacterial activity against Klebsiella pneumoniae 14-3 after 18 to 24 hrs; summary of the method: as §1
Staphylococcus aureus [9] = experiment: Antibacterial activity against methicillin-sensitive Staphylococcus aureus 14-3 after 18 to 24 hrs; summary of the method: as §1
Enterococcus faecalis [10] = experiment: Antibacterial activity against Enterococcus faecalis 14-1 after 18 to 24 hrs; summary of the method: as §1
Enterococcus faecalis [11] = experiment: Antibacterial activity against Enterococcus faecalis 14-2 after 18 to 24 hrs; summary of the method: as §1
[12] = tested on: Staphylococcus epidermidis; experiment: Antibacterial activity against methicillin-resistant Staphylococcus epidermidis 14-37 after 18 to 24 hrs
[13] = tested on: Staphylococcus epidermidis; experiment: Antibacterial activity against methicillin-resistant Staphylococcus epidermidis 14-21 after 18 to 24 hrs
Pseudomonas aeruginosa [14] = experiment: Antibacterial activity against Pseudomonas aeruginosa 14-16 after 18 to 24 hrs; summary of the method: as §1
Staphylococcus aureus [15] = experiment: Antibacterial activity against methicillin-sensitive Staphylococcus aureus 14-4 after 18 to 24 hrs; summary of the method: as §1
Staphylococcus aureus [16] = experiment: Antibacterial activity against methicillin-resistant Staphylococcus aureus 14-5 after 18 to 24 hrs
[17] = tested on: Staphylococcus epidermidis; experiment: Antibacterial activity against methicillin-sensitive Staphylococcus epidermidis 14-2 after 18 to 24 hrs; summary of the method: as §1
Klebsiella pneumoniae [18] = experiment: Antibacterial activity against ESBL-positive Klebsiella pneumoniae 14-17 after 18 to 24 hrs; summary of the method: as §1
Escherichia coli [19] = experiment: Antibacterial activity against ESBL-positive Escherichia coli 14-2 after 18 to 24 hrs; summary of the method: as §1
Streptococcus pneumoniae = experiment: Antibacterial activity against Streptococcus pneumoniae ATCC 19615 after 18 to 24 hrs; summary of the method: as §1
[20] = tested on: Staphylococcus epidermidis; experiment: Antibacterial activity against methicillin-resistant Staphylococcus epidermidis 14-39 after 18 to 24 hrs
Klebsiella pneumoniae [21] = experiment: Antibacterial activity against ESBL-positive Klebsiella pneumoniae 14-18 after 18 to 24 hrs; summary of the method: as §1
Pseudomonas aeruginosa [22] = experiment: Antibacterial activity against Pseudomonas aeruginosa 14-15 after 18 to 24 hrs; summary of the method: as §1
Staphylococcus aureus [23] = experiment: Antibacterial activity against methicillin-resistant Staphylococcus aureus 14-4 after 18 to 24 hrs
Staphylococcus aureus [24] = experiment: Antibacterial activity against methicillin-sensitive Staphylococcus aureus 14-2 after 18 to 24 hrs; summary of the method: as §1
Escherichia coli [25] = experiment: Antibacterial activity against Escherichia coli 14-1 after 18 to 24 hrs; summary of the method: as §1
Enterococcus faecium [26] = experiment: Antibacterial activity against Enterococcus faecium 14-2 after 18 to 24 hrs; summary of the method: as §1
Staphylococcus aureus [27] = experiment: Antibacterial activity against Staphylococcus aureus CMCC 26003 after 18 to 24 hrs; summary of the method: as §1
Escherichia coli [28] = experiment: Antibacterial activity against ESBL-positive Escherichia coli 14-1 after 18 to 24 hrs; summary of the method: as §1
Escherichia coli [29] = experiment: Antibacterial activity against Escherichia coli ATCC 25922 after 18 to 24 hrs; summary of the method: as §1
Klebsiella pneumoniae [30] = experiment: Antibacterial activity against Klebsiella pneumoniae 14-1 after 18 to 24 hrs; summary of the method: as §1
Pseudomonas aeruginosa [31] = experiment: Antibacterial activity against Pseudomonas aeruginosa ATCC 27853 after 18 to 24 hrs; summary of the method: as §1
[32] = tested on: Staphylococcus epidermidis; experiment: Antibacterial activity against methicillin-resistant Staphylococcus epidermidis 14-22 after 18 to 24 hrs
Escherichia coli [33] = experiment: Antibacterial activity against Escherichia coli 14-2 after 18 to 24 hrs; summary of the method: as §1
Klebsiella pneumoniae [34] = experiment: Antibacterial activity against ESBL-positive Klebsiella pneumoniae 14-19 after 18 to 24 hrs; summary of the method: as §1
Pseudomonas aeruginosa [35] = experiment: Antibacterial activity against Pseudomonas aeruginosa 14-14 after 18 to 24 hrs; summary of the method: as §1
Klebsiella pneumoniae [36] = experiment: Antibacterial activity against Klebsiella pneumoniae 14-2 after 18 to 24 hrs; summary of the method: as §1
Enterococcus faecium [37] = experiment: Antibacterial activity against Enterococcus faecium 14-5 after 18 to 24 hrs; summary of the method: as §1

Structure (SMILES) | MIC (Staphylococcus aureus [1]) [µg/mL] | MIC (Enterococcus faecium [2]) [µg/mL] | MIC90 [3] [µg/mL] | MIC (Pseudomonas aeruginosa [4]) [µg/mL] | MIC (Enterococcus faecium [5]) [µg/mL] | MIC (Pseudomonas aeruginosa [6]) [µg/mL] | MIC (Klebsiella pneumoniae [7]) [µg/mL] | MIC (Klebsiella pneumoniae [8]) [µg/mL] | MIC (Staphylococcus aureus [9]) [µg/mL] | MIC (Enterococcus faecalis [10]) [µg/mL] | MIC (Enterococcus faecalis [11]) [µg/mL] | MIC [12] [µg/mL] | MIC [13] [µg/mL] | MIC (Pseudomonas aeruginosa [14]) [µg/mL] | MIC (Staphylococcus aureus [15]) [µg/mL] | MIC (Staphylococcus aureus [16]) [µg/mL] | MIC [17] [µg/mL] | MIC (Klebsiella pneumoniae [18]) [µg/mL] | MIC (Escherichia coli [19]) [µg/mL] | MIC (Streptococcus pneumoniae) [µg/mL] | other results
COc1ccc(CO/N=C2\CN(c3nc4c(cc3F)c(=O)c(C(=O)O)cn4[C@@H]3C[C@@H]3F)CC2CN)cc1 (stereo partly specified) | 2 (≈ 3.89 µM) | 2 (≈ 3.89 µM) | 0.353 (≈ 0.687 µM) | 16 (≈ 31.2 µM) | 8 (≈ 15.6 µM) | 8 (≈ 15.6 µM) | 128 (≈ 249 µM) | 128 (≈ 249 µM) | 0.015 (≈ 0.0292 µM) | 32 (≈ 62.3 µM) | < 0.008 | 16 (≈ 31.2 µM) | 4 (≈ 7.79 µM) | 8 (≈ 15.6 µM) | 0.03 (≈ 0.0584 µM) | 8 (≈ 15.6 µM) | 32 (≈ 62.3 µM) | 8 (≈ 15.6 µM) | 64 (≈ 125 µM) | 0.015 (≈ 0.0292 µM) | MIC [20]: 8 µg/mL (≈ 15.6 µM); MIC (Klebsiella pneumoniae [21]): 8 µg/mL (≈ 15.6 µM); MIC (Pseudomonas aeruginosa [22]): 16 µg/mL (≈ 31.2 µM); MIC (Staphylococcus aureus [23]): 16 µg/mL (≈ 31.2 µM); MIC (Staphylococcus aureus [24]): < 0.008 µg/mL; MIC (Escherichia coli [25]): 32 µg/mL (≈ 62.3 µM); MIC (Enterococcus faecium [26]): 2 µg/mL (≈ 3.89 µM); MIC (Staphylococcus aureus [27]): < 0.008 µg/mL; MIC (Escherichia coli [28]): < 0.008 µg/mL; MIC (Escherichia coli [29]): < 0.008 µg/mL; MIC (Klebsiella pneumoniae [30]): 128 µg/mL (≈ 249 µM); MIC (Pseudomonas aeruginosa [31]): 4 µg/mL (≈ 7.79 µM); MIC [32]: 4 µg/mL (≈ 7.79 µM); MIC (Escherichia coli [33]): 32 µg/mL (≈ 62.3 µM); MIC (Klebsiella pneumoniae [34]): 128 µg/mL (≈ 249 µM); MIC (Pseudomonas aeruginosa [35]): 8 µg/mL (≈ 15.6 µM); MIC (Klebsiella pneumoniae [36]): 128 µg/mL (≈ 249 µM); MIC (Enterococcus faecium [37]): 8 µg/mL (≈ 15.6 µM)
NCC1CN(c2nc3c(cc2F)c(=O)c(C(=O)O)cn3[C@@H]2C[C@@H]2F)C/C1=N\OCc1ccc(Cl)cc1 (stereo partly specified) | 2 (≈ 3.86 µM) | 2 (≈ 3.86 µM) | 0.342 (≈ 0.66 µM) | 8 (≈ 15.4 µM) | 8 (≈ 15.4 µM) | 4 (≈ 7.72 µM) | 128 (≈ 247 µM) | 64 (≈ 124 µM) | 0.015 (≈ 0.029 µM) | 32 (≈ 61.8 µM) | 0.125 (≈ 0.241 µM) | 8 (≈ 15.4 µM) | 4 (≈ 7.72 µM) | 8 (≈ 15.4 µM) | 0.03 (≈ 0.0579 µM) | 32 (≈ 61.8 µM) | 16 (≈ 30.9 µM) | 8 (≈ 15.4 µM) | 32 (≈ 61.8 µM) | 0.015 (≈ 0.029 µM) | MIC [20]: 8 µg/mL (≈ 15.4 µM); MIC (Klebsiella pneumoniae [21]): 8 µg/mL (≈ 15.4 µM); MIC (Pseudomonas aeruginosa [22]): 8 µg/mL (≈ 15.4 µM); MIC (Staphylococcus aureus [23]): 16 µg/mL (≈ 30.9 µM); MIC (Staphylococcus aureus [24]): < 0.008 µg/mL; MIC (Escherichia coli [25]): 32 µg/mL (≈ 61.8 µM); MIC (Enterococcus faecium [26]): 2 µg/mL (≈ 3.86 µM); MIC (Staphylococcus aureus [27]): < 0.008 µg/mL; MIC (Escherichia coli [28]): 4 µg/mL (≈ 7.72 µM); MIC (Escherichia coli [29]): 0.125 µg/mL (≈ 0.241 µM); MIC (Klebsiella pneumoniae [30]): 128 µg/mL (≈ 247 µM); MIC (Pseudomonas aeruginosa [31]): 4 µg/mL (≈ 7.72 µM); MIC [32]: 4 µg/mL (≈ 7.72 µM); MIC (Escherichia coli [33]): 32 µg/mL (≈ 61.8 µM); MIC (Klebsiella pneumoniae [34]): 64 µg/mL (≈ 124 µM); MIC (Pseudomonas aeruginosa [35]): 8 µg/mL (≈ 15.4 µM); MIC (Klebsiella pneumoniae [36]): 128 µg/mL (≈ 247 µM); MIC (Enterococcus faecium [37]): 4 µg/mL (≈ 7.72 µM)
